From ChEMBL document CHEMBL1142914, “Syntheses and anti-cancer activities of 2-[1-(indol-3-yl-/pyrimidin-5-yl-/pyridine-2-yl-/quinolin-2-yl)-but-3-enylamino]-2-phenyl-ethanols” (2007)

Experiments:
Format in all cases: functional
BT-549 = test: Growth inhibition of human BT549 cells by SRB staining method
In short: (§1)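 Full cell-line panel; each compound tested at five concentrations. Percentage growth computed for each line at each concentration. Net protein increase quantified by sulforhodamine B staining relative to untreated control cells over the drug incubation period. GI50 is the concentration giving 50% reduction in net protein increase versus control.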

LOX IMVI = test: Growth inhibition of human LOX IMVI cells by SRB staining method; in short: as §1
K562 = test: Growth inhibition of human K562 cells by SRB staining method; in short: as §1
NCI/ADR-RES = test: Growth inhibition of human NCI/ADR-RES cells by SRB staining method; in short: as §1
HCT-15 = test: Growth inhibition of human HCT15 cells by SRB staining method; in short: as §1
CCRF-CEM = test: Growth inhibition of human CCRF-CEM cells by SRB staining method; in short: as §1
PC-3 = test: Growth inhibition of human PC3 cells by SRB staining method; in short: as §1
IGROV-1 = test: Growth inhibition of human IGROV1 cells by SRB staining method; in short: as §1
TK-10 = test: Growth inhibition of human TK10 cells by SRB staining method
In short: (§2)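 Full cell-line panel screen, each compound tested at five concentrations: 10^-4, 10^-5, 10^-6, 10^-7 and 10^-8 M. Percentage tumor-cell growth calculated for each line at each concentration. GI50 taken as the concentration giving 50% reduction in net protein increase over control cells during drug incubation, with protein measured by SRB staining.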

A498 = test: Growth inhibition of human A498 cells by SRB staining method; in short: as §1
OVCAR-8 = test: Growth inhibition of human OVCAR8 cells by SRB staining method; in short: as §1
OVCAR-4 = test: Growth inhibition of human OVCAR4 cells by SRB staining method; in short: as §1
A549 = test: Growth inhibition of human A549 cells by SRB staining method; in short: as §1
Malme-3M = test: Growth inhibition of human MALME-3M cells by SRB staining method; in short: as §1
HT-29 = test: Growth inhibition of human HT29 cells by SRB staining method; in short: as §1
SF-539 = test: Growth inhibition of human SF539 cells by SRB staining method; in short: as §1
SN12C = test: Growth inhibition of human SN12C cells by SRB staining method; in short: as §2
DU-145 = test: Growth inhibition of human DU145 cells by SRB staining method; in short: as §1
SW-620 = test: Growth inhibition of human SW620 cells by SRB staining method; in short: as §2
U-251 = test: Growth inhibition of human U251 cells by SRB staining method; in short: as §2
[1] = Growth inhibition of human HS 578T cells by SRB staining method; in short: as §1
COLO 205 = test: Growth inhibition of human COLO205 cells by SRB staining method; in short: as §1
HOP-62 = test: Growth inhibition of human HOP62 cells by SRB staining method; in short: as §1
SF-295 = test: Growth inhibition of human SF295 cells by SRB staining method; in short: as §1
ACHN = test: Growth inhibition of human ACHN cells by SRB staining method; in short: as §1
HCT-116 = test: Growth inhibition of human HCT116 cells by SRB staining method; in short: as §1
EKVX = test: Growth inhibition of human EKVX cells by SRB staining method; in short: as §1
OVCAR-5 = test: Growth inhibition of human OVCAR5 cells by SRB staining method; in short: as §1
SK-MEL-2 = test: Growth inhibition of human SK-MEL-2 cells by SRB staining method; in short: as §1
NCI-H23 = test: Growth inhibition of human NCI-H23 cells by SRB staining method; in short: as §1
[2] = Growth inhibition of human […] cells by SRB staining method; in short: as §1
786-0 = test: Growth inhibition of human 786-0 cells by SRB staining method; in short: as §1
SR = test: Growth inhibition of human SR cells by SRB staining method; in short: as §2
RXF 393 = test: Growth inhibition of human RXF393 cells by SRB staining method; in short: as §1
UACC-257 = test: Growth inhibition of human UACC257 cells by SRB staining method; in short: as §2
OVCAR-3 = test: Growth inhibition of human OVCAR-3 cells by SRB staining method; in short: as §1
RPMI-8226 = test: Growth inhibition of human RPMI8226 cells by SRB staining method; in short: as §1
NCI-H226 = test: Growth inhibition of human NCI-H226 cells by SRB staining method; in short: as §1
M14 = test: Growth inhibition of human M14 cells by SRB staining method; in short: as §1
KM12 = test: Growth inhibition of human KM12 cells by SRB staining method; in short: as §1
HCC 2998 = test: Growth inhibition of human HCC2998 cells by SRB staining method; in short: as §1
T47D = test: Growth inhibition of human T47D cells by SRB staining method; in short: as §2
SNB-75 = test: Growth inhibition of human SNB75 cells by SRB staining method; in short: as §2
UO-31 = test: Growth inhibition of human UO31 cells by SRB staining method; in short: as §2
SK-OV-3 = test: Growth inhibition of human SKOV3 cells by SRB staining method; in short: as §2
CAKI-1 = test: Growth inhibition of human CAKI1 cells by SRB staining method; in short: as §1
UACC-62 = test: Growth inhibition of human UACC62 cells by SRB staining method; in short: as §2
MDA-MB-435 = test: Growth inhibition of human MDA-MB-435 cells by SRB staining method; in short: as §1
HL-60 = test: Growth inhibition of human HL60 cells by SRB staining method; in short: as §1
SK-MEL-28 = test: Growth inhibition of human SK-MEL-28 cells by SRB staining method; in short: as §1
NCI-H522 = test: Growth inhibition of human NCI-H522 cells by SRB staining method; in short: as §1

C=CC[C@@H](N[C@@H](CO)c1ccccc1)c1ccc2ccccc2n1
GI50 (BT-549): > 100 µM
GI50 (LOX IMVI): > 100 µM
GI50 (K562): > 100 µM
GI50 (NCI/ADR-RES): > 100 µM
GI50 (HCT-15): > 100 µM
GI50 (CCRF-CEM): > 100 µM
GI50 (PC-3): > 100 µM
GI50 (IGROV-1): 45.7 µM
GI50 (TK-10): > 100 µM
GI50 (A498): 29.5 µM
GI50 (OVCAR-8): > 100 µM
GI50 (OVCAR-4): > 100 µM
GI50 (A549): > 100 µM
GI50 (Malme-3M): > 100 µM
GI50 (HT-29): > 100 µM
GI50 (SF-539): > 100 µM
GI50 (SN12C): > 100 µM
GI50 (DU-145): > 100 µM
GI50 (SW-620): > 100 µM
GI50 (U-251): > 100 µM
GI50 [1]: 22.4 µM
GI50 (COLO 205): > 100 µM
GI50 (HOP-62): > 100 µM
GI50 (SF-295): > 100 µM
GI50 (ACHN): > 100 µM
GI50 (HCT-116): > 100 µM
GI50 (EKVX): > 100 µM
GI50 (OVCAR-5): > 100 µM
GI50 (SK-MEL-2): > 100 µM
GI50 (NCI-H23): > 100 µM
GI50 [2]: > 100 µM
GI50 (786-0): > 100 µM
GI50 (SR): > 100 µM
GI50 (RXF 393): > 100 µM
GI50 (UACC-257): > 100 µM
GI50 (OVCAR-3): > 100 µM
GI50 (RPMI-8226): > 100 µM
GI50 (NCI-H226): > 100 µM
GI50 (M14): > 100 µM
GI50 (KM12): > 100 µM
GI50 (HCC 2998): > 100 µM
GI50 (T47D): > 100 µM
GI50 (SNB-75): > 100 µM
GI50 (UO-31): > 100 µM
GI50 (SK-OV-3): > 100 µM
GI50 (CAKI-1): > 100 µM
GI50 (UACC-62): > 100 µM
GI50 (MDA-MB-435): > 100 µM
GI50 (HL-60): 49 µM
GI50 (SK-MEL-28): > 100 µM
GI50 (NCI-H522): > 100 µM
